ChEMBL document CHEMBL1926577, “Novel 1,3,4-heterodiazole analogues: synthesis and in-vitro antitumor activity” (2012)

What was measured:
Format in all cases: functional
Malme-3M = experiment: Growth inhibition of human MALME-3M cells at 10 uM after 48 hrs by coulter counter method; conditions: read-out: GI
How it was run: (§1)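 NCI 60-cell-line panel, single dose. Compound dissolved first in DMSO, then diluted in phosphate-buffered saline so that every final dilution held under 1% DMSO. Duplicate wells received cells at 6 × 10⁴ cells/ml. Controls held PBS/DMSO at the same dilution. Plates were incubated 48 h at 37 °C under 5% CO₂. Cells were then diluted 10-fold in saline and counted on a Coulter counter, with counts corrected for the dilution. Results are given as percent growth inhibition.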

UACC-257 = experiment: Growth inhibition of human UACC257 cells at 10 uM after 48 hrs by coulter counter method; conditions: UACC-257, 48 h, read-out: GI; how it was run: as §1
SN12C = experiment: Growth inhibition of human SN12C cells at 10 uM after 48 hrs by coulter counter method; conditions: read-out: GI; how it was run: as §1
EKVX = experiment: Growth inhibition of human EKVX cells at 10 uM after 48 hrs by coulter counter method; conditions: read-out: GI; how it was run: as §1
NCI-H522 = experiment: Growth inhibition of human NCI-H522 cells at 10 uM after 48 hrs by coulter counter method; conditions: NCI-H522, 48 h, read-out: GI; how it was run: as §1
NCI-H23 = experiment: Growth inhibition of human NCI-H23 cells at 10 uM after 48 hrs by coulter counter method; conditions: NCI-H23, 48 h, read-out: GI; how it was run: as §1
NCI/ADR-RES = experiment: Growth inhibition of human NCI/ADR-RES cells at 10 uM after 48 hrs by coulter counter method; conditions: read-out: GI; how it was run: as §1
ACHN = experiment: Growth inhibition of human ACHN cells at 10 uM after 48 hrs by coulter counter method; conditions: read-out: GI; how it was run: as §1
HCT-15 = experiment: Growth inhibition of human HCT15 cells at 10 uM after 48 hrs by coulter counter method; conditions: HCT-15, 48 h, read-out: GI; how it was run: as §1
BT-549 = experiment: Growth inhibition of human BT549 cells at 10 uM after 48 hrs by coulter counter method; conditions: BT-549, 48 h, read-out: GI; how it was run: as §1
HCT-116 = experiment: Growth inhibition of human HCT116 cells at 10 uM after 48 hrs by coulter counter method; conditions: HCT-116, 48 h, read-out: GI; how it was run: as §1
A549 = experiment: Growth inhibition of human A549 cells at 10 uM after 48 hrs by coulter counter method; conditions: A549, 48 h, read-out: GI; how it was run: as §1
OVCAR-8 = experiment: Growth inhibition of human OVCAR8 cells at 10 uM after 48 hrs by coulter counter method; conditions: OVCAR-8, 48 h, read-out: GI; how it was run: as §1
RPMI-8226 = experiment: Growth inhibition of human RPMI8226 cells at 10 uM after 48 hrs by coulter counter method; conditions: RPMI-8226, 48 h, read-out: GI; how it was run: as §1
SNB-75 = experiment: Growth inhibition of human SNB75 cells at 10 uM after 48 hrs by coulter counter method; conditions: SNB-75, 48 h, read-out: GI; how it was run: as §1
M14 = experiment: Growth inhibition of human M14 cells at 10 uM after 48 hrs by coulter counter method; conditions: M14, 48 h, read-out: GI; how it was run: as §1
T47D = experiment: Growth inhibition of human T47D cells at 10 uM after 48 hrs by coulter counter method; conditions: read-out: GI; how it was run: as §1
SNB-19 = experiment: Growth inhibition of human SNB19 cells at 10 uM after 48 hrs by coulter counter method; conditions: SNB-19, 48 h, read-out: GI; how it was run: as §1
SR = experiment: Growth inhibition of human SR cells at 10 uM after 48 hrs by coulter counter method; conditions: read-out: GI; how it was run: as §1
NCI-H226 = experiment: Growth inhibition of human NCI-H226 cells at 10 uM after 48 hrs by coulter counter method; conditions: NCI-H226, 48 h, read-out: GI; how it was run: as §1
LOX IMVI = experiment: Growth inhibition of human LOXIMVI cells at 10 uM after 48 hrs by coulter counter method; conditions: read-out: GI; how it was run: as §1
IGROV-1 = experiment: Growth inhibition of human IGROV1 cells at 10 uM after 48 hrs by coulter counter method; conditions: IGROV-1, 48 h, read-out: GI; how it was run: as §1
CCRF-CEM = experiment: Growth inhibition of human CCRF-CEM cells at 10 uM after 48 hrs by coulter counter method; conditions: read-out: GI; how it was run: as §1
KM12 = experiment: Growth inhibition of human KM12 cells at 10 uM after 48 hrs by coulter counter method; conditions: KM12, 48 h, read-out: GI; how it was run: as §1
MDA-MB-468 = experiment: Growth inhibition of human MDA-MB-468 cells at 10 uM after 48 hrs by coulter counter method; conditions: MDA-MB-468, 48 h, read-out: GI; how it was run: as §1
NCI-H322M = experiment: Growth inhibition of human NCI-H322M cells at 10 uM after 48 hrs by coulter counter method; conditions: read-out: GI; how it was run: as §1
U-251 = experiment: Growth inhibition of human U251 cells at 10 uM after 48 hrs by coulter counter method; conditions: U-251, 48 h, read-out: GI; how it was run: as §1
A498 = experiment: Growth inhibition of human A498 cells at 10 uM after 48 hrs by coulter counter method; conditions: A498, 48 h, read-out: GI; how it was run: as §1
K562 = experiment: Growth inhibition of human K562 cells at 10 uM after 48 hrs by coulter counter method; conditions: K562, 48 h, read-out: GI; how it was run: as §1
UO-31 = experiment: Growth inhibition of human UO31 cells at 10 uM after 48 hrs by coulter counter method; conditions: UO-31, 48 h, read-out: GI; how it was run: as §1
SF-295 = experiment: Growth inhibition of human SF295 cells at 10 uM after 48 hrs by coulter counter method; conditions: SF-295, 48 h, read-out: GI; how it was run: as §1
SK-MEL-2 = experiment: Growth inhibition of human SK-MEL-2 cells at 10 uM after 48 hrs by coulter counter method; conditions: SK-MEL-2, 48 h, read-out: GI; how it was run: as §1
CAKI-1 = experiment: Growth inhibition of human Caki1 cells at 10 uM after 48 hrs by coulter counter method; conditions: CAKI-1, 48 h, read-out: GI; how it was run: as §1
MDA-MB-435 = experiment: Growth inhibition of human MDA-MB-435 cells at 10 uM after 48 hrs by coulter counter method; conditions: MDA-MB-435, 48 h, read-out: GI; how it was run: as §1
UACC-62 = experiment: Growth inhibition of human UACC62 cells at 10 uM after 48 hrs by coulter counter method; conditions: UACC-62, 48 h, read-out: GI; how it was run: as §1
PC-3 = experiment: Growth inhibition of human PC3 cells at 10 uM after 48 hrs by coulter counter method; conditions: PC-3, 48 h, read-out: GI; how it was run: as §1
MOLT-4 = experiment: Growth inhibition of human MOLT4 cells at 10 uM after 48 hrs by coulter counter method; conditions: MOLT-4, 48 h, read-out: GI; how it was run: as §1
SK-MEL-28 = experiment: Growth inhibition of human SK-MEL-28 cells at 10 uM after 48 hrs by coulter counter method; conditions: SK-MEL-28, 48 h, read-out: GI; how it was run: as §1
HL-60(TB) = experiment: Growth inhibition of human HL-60(TB) cells at 10 uM after 48 hrs by coulter counter method; conditions: HL-60, 48 h, read-out: GI
How it was run: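 Single-dose screen on the NCI 60-line panel (leukemia subpanel). Compound is dissolved in DMSO and diluted in PBS, with final DMSO below 1%. Duplicate wells hold 6 × 10⁴ cells/ml at 37 °C, 5% CO₂, for 48 h. Cells are counted by Coulter counter after 10-fold saline dilution. Read-out is percent growth versus PBS/DMSO controls, expressed as % growth inhibition.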

SF-268 = experiment: Growth inhibition of human SF268 cells at 10 uM after 48 hrs by coulter counter method; conditions: SF-268, 48 h, read-out: GI; how it was run: as §1
HT-29 = experiment: Growth inhibition of human HT-29 cells at 10 uM after 48 hrs by coulter counter method; conditions: HT-29, 48 h, read-out: GI; how it was run: as §1
MCF7 = experiment: Growth inhibition of human MCF7 cells at 10 uM after 48 hrs by coulter counter method; conditions: MCF7, 48 h, read-out: GI; how it was run: as §1
786-0 = experiment: Growth inhibition of human 786-0 cells at 10 uM after 48 hrs by coulter counter method; conditions: 786-0, 48 h, read-out: GI; how it was run: as §1
SK-MEL-5 = experiment: Growth inhibition of human SK-MEL-5 cells at 10 uM after 48 hrs by coulter counter method; conditions: SK-MEL-5, 48 h, read-out: GI; how it was run: as §1
TK-10 = experiment: Growth inhibition of human TK10 cells at 10 uM after 48 hrs by coulter counter method; conditions: TK-10, 48 h, read-out: GI; how it was run: as §1

O=C1CN2N=C(c3ccc(Cl)cc3)OC2=N1
inhibition of growth at 10 µM (Malme-3M): < 10%
inhibition of growth at 10 µM (UACC-257): < 10%
inhibition of growth at 10 µM (SN12C): < 10%
inhibition of growth at 10 µM (EKVX): < 10%
inhibition of growth at 10 µM (NCI-H522): 18.9%
inhibition of growth at 10 µM (NCI-H23): < 10%
inhibition of growth at 10 µM (NCI/ADR-RES): < 10%
inhibition of growth at 10 µM (ACHN): < 10%
inhibition of growth at 10 µM (HCT-15): < 10%
inhibition of growth at 10 µM (BT-549): < 10%
inhibition of growth at 10 µM (HCT-116): < 10%
inhibition of growth at 10 µM (A549): < 10%
inhibition of growth at 10 µM (OVCAR-8): < 10%
inhibition of growth at 10 µM (RPMI-8226): < 10%
inhibition of growth at 10 µM (SNB-75): < 10%
inhibition of growth at 10 µM (M14): < 10%
inhibition of growth at 10 µM (T47D): < 10%
inhibition of growth at 10 µM (SNB-19): < 10%
inhibition of growth at 10 µM (SR): < 10%
inhibition of growth at 10 µM (NCI-H226): < 10%
inhibition of growth at 10 µM (LOX IMVI): < 10%
inhibition of growth at 10 µM (IGROV-1): < 10%
inhibition of growth at 10 µM (CCRF-CEM): < 10%
inhibition of growth at 10 µM (KM12): < 10%
inhibition of growth at 10 µM (MDA-MB-468): < 10%
inhibition of growth at 10 µM (NCI-H322M): < 10%
inhibition of growth at 10 µM (U-251): < 10%
inhibition of growth at 10 µM (A498): < 10%
inhibition of growth at 10 µM (K562): 17.2%
inhibition of growth at 10 µM (UO-31): 26.8%
inhibition of growth at 10 µM (SF-295): < 10%
inhibition of growth at 10 µM (SK-MEL-2): < 10%
inhibition of growth at 10 µM (CAKI-1): < 10%
inhibition of growth at 10 µM (MDA-MB-435): < 10%
inhibition of growth at 10 µM (UACC-62): < 10%
inhibition of growth at 10 µM (PC-3): < 10%
inhibition of growth at 10 µM (MOLT-4): < 10%
inhibition of growth at 10 µM (SK-MEL-28): < 10%
inhibition of growth at 10 µM (HL-60(TB)): < 10%
inhibition of growth at 10 µM (SF-268): < 10%
inhibition of growth at 10 µM (HT-29): < 10%
inhibition of growth at 10 µM (MCF7): < 10%
inhibition of growth at 10 µM (786-0): < 10%
inhibition of growth at 10 µM (SK-MEL-5): < 10%
inhibition of growth at 10 µM (TK-10): < 10%
